This passage reports Activity results from ChEMBL document CHEMBL4371016, “Proline- and Arginine-Rich Peptides as Flexible Allosteric Modulators of Human Proteasome Activity” (J Med Chem, 2019).

Molecules are shown by their SMILES. Activity calls are given as the source filed them. No cut-off for these calls is given here. Residues, ends and D or L forms follow the SMILES beside them.

In test [1] the target is T1, Proteasome Macropain subunit MB1 (Homo sapiens) (UniProt P28074).
T1 sequence (whole entry): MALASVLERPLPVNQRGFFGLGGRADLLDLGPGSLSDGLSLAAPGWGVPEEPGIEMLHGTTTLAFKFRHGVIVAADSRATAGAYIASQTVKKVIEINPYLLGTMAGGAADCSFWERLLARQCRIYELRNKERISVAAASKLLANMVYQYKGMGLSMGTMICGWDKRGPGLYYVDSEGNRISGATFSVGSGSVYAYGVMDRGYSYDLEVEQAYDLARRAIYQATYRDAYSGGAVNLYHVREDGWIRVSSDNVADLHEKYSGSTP
Description: Positive allosteric modulation of latent human erythrocytes 20S proteasome chymotrypsin like activity up to 10 uM using LFP as substrate measured every 2 mins up to 60 mins by fluorescence assay.

Test [2] concerns the target Proteasome Macropain subunit (Homo sapiens) (UniProt P49721). In words: Negative allosteric modulation of SDS-activated human erythrocytes 20S proteasome trypsin like activity at 10 uM using Boc-LRR-AMC as substrate measured every 2 mins up to 60 mins by fluorescence assay.
Test [3] addresses T1, Proteasome Macropain subunit MB1 (Homo sapiens). In words: Positive allosteric modulation of latent human erythrocytes 20S proteasome chymotrypsin like activity up to 10 uM using LFP as substrate measured every 2 mins up to 60 mins by fluorescence assay.
Test [4] deals with T2, 20S proteasome (Homo sapiens) (UniProt P49721+P20618+P28074+P28062+P28065+P28072+P25786+P25787+P25788+P25789+P28066+P60900+O14818+Q8TAA3+P40306+A5LHX3+P49720+P28070+Q99436). Description: Negative allosteric modulation of SDS-activated human erythrocytes 20S proteasome assessed as reduction in human alpha-synuclein degradation at 10 uM after 1 hr by SDS-PAGE analysis. In outline: (§1)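 Human α-synuclein or yeast enolase digested by human 20S activated with 0.01% SDS (20S:substrate 1:100 pmol α-syn, 1:10 pmol enolase) in 20 mM HEPES pH 7.4 at 37 °C for 1 h (α-syn) or 4 h (enolase). DMSO at or below 0.05%. SDS–PAGE (12% or 10%) with Coomassie staining; remaining substrate densitometry as percent of control; at least three experiments, mean ± SEM.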

The target in test [5] is T2, 20S proteasome (Homo sapiens). In words: Negative allosteric modulation of SDS-activated human erythrocytes 20S proteasome assessed as reduction in yeast enolase degradation at 1 uM after 4 hr by SDS-PAGE analysis.
Test [6] addresses T1, Proteasome Macropain subunit MB1 (Homo sapiens). Description: Negative allosteric modulation of SDS-activated human erythrocytes 20S proteasome chymotrypsin like activity using Suc-LLVY-AMC as substrate measured every 2 mins up to 60 mins by fluorescence assay. In short, it runs like this:
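1.4 nM CP (0.001 mg/mL) in 50 mM Tris-HCl pH 8.0, activated with 0.005% SDS where stated, otherwise latent. Suc-LLVY-AMC at 100 μM final. AMC fluorescence read every 2 min up to 60 min at 37 °C. Activity relative to DMSO-treated enzyme, from at least three independent replicates. Peptide stocks 10 mM in DMSO.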

Test [7] concerns the target T2, 20S proteasome (Homo sapiens). Description: Negative allosteric modulation of SDS-activated human erythrocytes 20S proteasome assessed as reduction in yeast enolase degradation at 10 uM after 4 hr by SDS-PAGE analysis.
Test [8] addresses T3, Proteasome component C5 (Homo sapiens) (UniProt P20618).
T3 sequence (whole entry): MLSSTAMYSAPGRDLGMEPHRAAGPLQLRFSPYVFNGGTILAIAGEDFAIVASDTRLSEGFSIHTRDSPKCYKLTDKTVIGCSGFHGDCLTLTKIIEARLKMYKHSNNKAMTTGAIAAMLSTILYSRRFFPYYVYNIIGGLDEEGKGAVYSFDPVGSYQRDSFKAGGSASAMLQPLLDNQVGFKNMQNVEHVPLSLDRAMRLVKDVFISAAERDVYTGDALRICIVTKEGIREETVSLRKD
Description: Negative allosteric modulation of SDS-activated human erythrocytes 20S proteasome caspase like activity at lower concentration using Z-LLE-AMC as substrate measured every 2 mins up to 60 mins by fluorescence assay.

Test [9] addresses T1, Proteasome Macropain subunit MB1 (Homo sapiens). In words: Positive allosteric modulation of latent human erythrocytes 20S proteasome chymotrypsin like activity at 1 uM using Suc-LLVY-AMC as substrate measured every 2 mins up to 60 mins by fluorescence assay.
For test [10] the target is unchanged. Description: Negative allosteric modulation of SDS-activated human erythrocytes 20S proteasome chymotrypsin like activity up to 10 uM using LFP as substrate measured every 2 mins up to 60 mins by fluorescence assay.
Test [11] has as its target T2, 20S proteasome (Homo sapiens). Description: Negative allosteric modulation of SDS-activated human erythrocytes 20S proteasome assessed as reduction in human alpha-synuclein degradation at 1 uM after 1 hr by SDS-PAGE analysis. In short, it runs like this:
as §1

Sequence of Proteasome Macropain subunit (Homo sapiens) (P49721 whole entry): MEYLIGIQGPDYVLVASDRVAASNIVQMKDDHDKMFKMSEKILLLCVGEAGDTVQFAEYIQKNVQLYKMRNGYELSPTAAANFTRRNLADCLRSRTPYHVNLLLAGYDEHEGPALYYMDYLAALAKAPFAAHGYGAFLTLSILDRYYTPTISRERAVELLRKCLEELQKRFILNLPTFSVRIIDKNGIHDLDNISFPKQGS

Turning to `CC(C)C[C@H](NC(=O)[C@H](Cc1ccc(O)cc1)NC(=O)[C@@H]1CCCN1C(=O)[C@@H]1CCCN1C(=O)[C@H](CCCNC(=N)N)NC(=O)[C@@H]1CCCN1C(=O)[C@H](CCCNC(=N)N)NC(=O)[C@H](CCCNC(=N)N)NC(=O)[C@@H](N)CCCNC(=N)N)C(=O)N1CCC[C@H]1C(=O)N[C@@H](CCCNC(=N)N)C(=O)O` (H-RRRPRPPYLPR-OH), the result in test [1], in test [3], in test [5] and in test [7] was inactive. Besides, the outcome in test [2], in test [4], in test [8], in test [9] and in [10] was Active. Besides, the Activity result in test [6] is “Dose-dependent effect”.

For `CC(C)C[C@H](NC(=O)[C@H](Cc1ccc(O)cc1)NC(=O)[C@@H]1CCCN1C(=O)[C@@H]1CCCN1C(=O)[C@H](CCCNC(=N)N)NC(=O)[C@@H]1CCCN1C(=O)[C@H](CCCNC(=N)N)NC(=O)[C@H](CCCNC(=N)N)NC(=O)[C@@H](N)CCCNC(=N)N)C(=O)N1CCC[C@H]1C(=O)N[C@@H](CCCNC(=N)N)C(=O)N[C@@H](Cc1c[nH]c2ccccc12)C(=O)NCC(N)=O` (H-RRRPRPPYLPRWG-NH2), the outcome in [1] and in test [3] was inactive. In addition, the result in [2], in [8] and in [10] was Active.

Regarding `CC(C)C[C@H](NC(=O)[C@H](Cc1ccc(O)cc1)NC(=O)[C@H](CCCNC(=N)N)NC(=O)[C@H](CCCNC(=N)N)NC(=O)[C@@H](N)CCCNC(=N)N)C(=O)N1CCC[C@H]1C(=O)N[C@@H](CCCNC(=N)N)C(=O)N[C@@H](Cc1c[nH]c2ccccc12)C(=O)NCC(=O)O` (H-RRRYLPRWG-OH), the outcome in test [1] and in test [3] was inactive. In addition, the result in test [2], in [8] and in [10] was Active. The Activity entry in test [6] is “Dose-dependent effect”.

Turning to `N=C(N)NCCC[C@H](NC(=O)[C@H](CCCNC(=N)N)NC(=O)[C@@H](N)CCCNC(=N)N)C(=O)N[C@@H](Cc1ccc(O)cc1)C(=O)N1CCC[C@H]1C(=O)N[C@@H](CCCNC(=N)N)C(=O)N[C@@H](Cc1c[nH]c2ccccc12)C(=O)NCC(=O)O` (H-RRRYPRWG-OH), the outcome in test [1] and in [3] was inactive. Besides, the result in test [2], in test [8] and in test [10] was Active.

As to `CC(C)C[C@H](NC(=O)[C@H](Cc1ccc(O)cc1)NC(=O)[C@H](CCCNC(=N)N)NC(=O)[C@H](CCCNC(=N)N)NC(=O)[C@@H](N)CCCNC(=N)N)C(=O)N1CCC[C@H]1C(=O)N[C@@H](CCCNC(=N)N)C(=O)N[C@@H](Cc1ccc(O)cc1)C(=O)N[C@@H](C)C(N)=O` (H-RRRYLPRYA-NH2), the result in test [1], in test [3], in [5] and in test [7] was inactive. For the same compound, the result in test [2], in [4], in [8], in [9] and in test [10] was Active. The Activity result in test [6] is “Dose-dependent effect”.

Consider `CC(C)C[C@H](NC(=O)[C@H](Cc1ccc(O)cc1)NC(=O)[C@@H]1CCCN1C(=O)[C@@H]1CCCN1C(=O)[C@@H]1CCCN1C(=O)[C@@H]1CCCN1C(=O)[C@H](CCCNC(=N)N)NC(=O)[C@H](CCCNC(=N)N)NC(=O)[C@@H](N)CCCNC(=N)N)C(=O)N1CCC[C@H]1C(=O)N[C@@H](CCCNC(=N)N)C(=O)N[C@@H](Cc1c[nH]c2ccccc12)C(=O)NCC(=O)O` (H-RRRPPPPYLPRWG-OH), for which the outcome in [1] was inactive. The outcome in [10] was Active.

With `CC(C)C[C@H](NC(=O)[C@H](Cc1ccc(O)cc1)NC(=O)[C@@H]1CCCN1C(=O)[C@@H]1CCCN1C(=O)[C@H](CCCNC(=N)N)NC(=O)[C@@H]1CCCN1C(=O)[C@H](CCCNC(=N)N)NC(=O)[C@H](CCCNC(=N)N)NC(=O)[C@@H](N)CCCNC(=N)N)C(=O)N1CCC[C@H]1C(=O)N[C@@H](CCCNC(=N)N)C(=O)N[C@@H](Cc1ccccc1)C(=O)NCC(=O)O` (H-RRRPRPPYLPRFG-OH), the result in test [1] and in [3] was inactive. Also, the outcome in test [2], in test [4], in test [5], in [11], in test [7] and in test [8] was Active. Also, the result in [9] and in test [10] was Active.
